Laboratory results from ChEMBL document CHEMBL1926598, “Synthesis, anti-inflammatory activity and ulcerogenic liability of novel nitric oxide donating/chalcone hybrids” (Bioorg Med Chem, 2012).

Assays:
Rattus norvegicus [1] = test: Gastric toxicity in albino rat assessed as edema at 100 mg/kg, po after 5 hrs by hematoxylin and eosin staining; assay type: organism-based; parameters: dose 100 mg/kg, route oral; details: in vivo
Outline: (§1)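 Stomach sections from control and treated rats were dewaxed and hydrated through graded alcohols. They were stained with haematoxylin 5–7 min, differentiated 5–10 s in 1% HCl in 70% alcohol, then stained with 1% eosin for 10 min. Mucosa of the fundic stomach was examined by light microscopy.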

Rattus norvegicus [2] = test: Antiinflammatory activity in albino rat assessed as inhibition of carrageenan-induced paw edema at 100 mg/kg, po administered 30 mins prior to challenge measured after 1 hr relative to untreated control; assay type: functional
Outline: (§2)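 Adult male albino rats (120–140 g), groups of four, fasted 24 h with water allowed. Test compound suspended in 0.5% w/v CMC in water, given orally at 100 mg/kg; controls received CMC alone. After 30 min, 0.1 mL of 1% carrageenan in saline injected subplantar into right hind paw, saline into left. Paw thickness measured by caliper; % inhibition = [(VR−VL)control − (VR−VL)treated]/(VR−VL)control ×100; one-way ANOVA versus control.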

Rattus norvegicus [3] = test: Gastric toxicity in albino rat assessed as capillary dilation in lamina propia below fundic gland at 100 mg/kg, po after 5 hrs by hematoxylin and eosin staining; assay type: organism-based; parameters: dose 100 mg/kg, route oral; details: in vivo; outline: as §1
Rattus norvegicus [4] = test: Gastric toxicity in albino rat assessed as capillary inflammatory cells appearance at 100 mg/kg, po after 5 hrs by hematoxylin and eosin staining; assay type: organism-based; parameters: dose 100 mg/kg, route oral; details: in vivo; outline: as §1
Rattus norvegicus [5] = test: Antiinflammatory activity in albino rat assessed as inhibition of carrageenan-induced paw edema at 100 mg/kg, po administered 30 mins prior to challenge measured after 4 hrs relative to untreated control; assay type: functional; outline: as §2
Rattus norvegicus [6] = test: Antiinflammatory activity in albino rat assessed as inhibition of carrageenan-induced paw edema at 100 mg/kg, po administered 30 mins prior to challenge measured after 3 hrs relative to untreated control; assay type: functional; outline: as §2
Rattus norvegicus [7] = test: Gastric toxicity in albino rat assessed as ulcer index at 100 mg/kg, po after 5 hrs; assay type: organism-based; parameters: dose 100 mg/kg, route oral; details: in vivo
Outline: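 Rats dosed orally at 100 mg/kg in 0.5% CMC (n = 4). Stomach lesions counted and graded by area: level I <1 mm², II 1–3 mm², III >3 mm². Ulcer index = 1×(level I count) + 2×(level II) + 3×(level III). Mean ± SEM; one-way ANOVA versus control.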

Rattus norvegicus [8] = test: Antiinflammatory activity in albino rat assessed as inhibition of carrageenan-induced paw edema at 100 mg/kg, po administered 30 mins prior to challenge measured after 2 hrs relative to untreated control; assay type: functional; outline: as §2
Rattus norvegicus [9] = test: Antiinflammatory activity in albino rat assessed as inhibition of carrageenan-induced paw edema at 100 mg/kg, po administered 30 mins prior to challenge measured after 5 hrs relative to untreated control; assay type: functional; outline: as §2
Rattus norvegicus [10] = test: Gastric toxicity in albino rat assessed as change in gastric mucosa structure at 100 mg/kg, po after 5 hrs by hematoxylin and eosin staining; assay type: organism-based; parameters: dose 100 mg/kg, route oral; details: in vivo; outline: as §1
Rattus norvegicus [11] = test: Gastric toxicity in albino rat assessed as loss of glandular structure morphology at 100 mg/kg, po after 5 hrs by hematoxylin and eosin staining; assay type: organism-based; parameters: dose 100 mg/kg, route oral; details: in vivo; outline: as §1
Rattus norvegicus [12] = test: Gastric toxicity in albino rat assessed as loss of mucosal membrane at the area of ulceration at 100 mg/kg, po after 5 hrs by hematoxylin and eosin staining; assay type: organism-based; parameters: dose 100 mg/kg, route oral; details: in vivo; outline: as §1

| SMILES | Activity (Rattus norvegicus [1]) | inhibition in vivo at 100 mg/kg (Rattus norvegicus [2]) | Activity (Rattus norvegicus [3]) | Activity (Rattus norvegicus [4]) | inhibition in vivo at 100 mg/kg (Rattus norvegicus [5]) | inhibition in vivo at 100 mg/kg (Rattus norvegicus [6]) | UI (Rattus norvegicus [7]) | inhibition in vivo at 100 mg/kg (Rattus norvegicus [8]) | inhibition in vivo at 100 mg/kg (Rattus norvegicus [9]) | Activity (Rattus norvegicus [10]) | Activity (Rattus norvegicus [11]) | Activity (Rattus norvegicus [12]) |
| --- | --- | --- | --- | --- | --- | --- | --- | --- | --- | --- | --- | --- |
| CC(=O)c1ccc(OCC(=O)Nc2ccc(C(=O)/C=C/c3ccc4c(c3)OCO4)cc2)cc1 | Toxic | 37% | Toxic | Toxic | 53% | 57% | 11.2 | 43% | 50% | – | – | – |
| O=C(CBr)Nc1ccc(C(=O)/C=C/c2ccc(Cl)cc2)cc1 | – | 44% | – | – | 59% | 59% | 21.4 | 52% | 54% | Toxic | Toxic | Toxic |
